Laboratory results taken from ChEMBL document CHEMBL1932980, “Structure-activity relationships of 2-amino-3-aroyl-4-[(4-arylpiperazin-1-yl)methyl]thiophenes. Part 2: Probing the influence of diverse substituents at the phenyl of the arylpiperazine moiety on allosteric enhancer activity at the A₁ adenosine receptor” (Bioorg Med Chem, 2012).

What was measured:
[1] = target: T1, Adenosine receptor A1 (Homo sapiens) (UniProt P30542); assay: Allosteric enhancer activity at recombinant human A1 adenosine receptor expressed in CHO cells assessed as change in forskolin-induced cAMP production at 0.01 uM after 6 mins by radioimmunoassay; format: functional, cell-based
T1 sequence (whole entry): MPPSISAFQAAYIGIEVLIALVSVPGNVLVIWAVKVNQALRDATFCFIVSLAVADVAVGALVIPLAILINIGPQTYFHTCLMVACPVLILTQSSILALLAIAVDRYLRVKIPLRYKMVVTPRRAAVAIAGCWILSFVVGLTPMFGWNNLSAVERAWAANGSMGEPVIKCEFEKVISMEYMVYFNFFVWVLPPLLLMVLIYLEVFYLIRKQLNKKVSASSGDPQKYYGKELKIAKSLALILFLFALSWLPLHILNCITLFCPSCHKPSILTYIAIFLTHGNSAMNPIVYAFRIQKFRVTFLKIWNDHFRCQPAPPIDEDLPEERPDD
Procedure, shortened: (§1)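 hA1CHO cells (about 8000 fmol/mg protein) thawed from low-passage stocks, grown in Ham's F-12 with 10% FBS and G-418, then plated 48 h. Test compound at 0.01, 0.1, 1 or 10 µM with CPA (0.05–0.1 nM) for 6 min at 36 °C. Stopped with HCl (final 50 mM). cAMP in acidified extracts measured by radioimmunoassay. Reference enhancer run in each experiment. Four experiments per concentration.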

[2] = target: T1, Adenosine receptor A1 (Homo sapiens); assay: Allosteric enhancer activity at recombinant human A1 adenosine receptor expressed in CHO cells assessed as change in forskolin-induced cAMP production at 0.1 uM after 6 mins by radioimmunoassay; format: functional, cell-based; procedure, shortened: as §1
[3] = target: T1, Adenosine receptor A1 (Homo sapiens); assay: Allosteric enhancer activity at recombinant human A1 adenosine receptor expressed in CHO cells assessed as change in forskolin-induced cAMP production at 1 uM after 6 mins by radioimmunoassay; format: functional, cell-based; procedure, shortened: as §1
[4] = target: T1, Adenosine receptor A1 (Homo sapiens); assay: Allosteric enhancer activity at recombinant human A1 adenosine receptor expressed in CHO cells assessed as change in forskolin-induced cAMP production at 10 uM after 6 mins by radioimmunoassay; format: functional, cell-based; procedure, shortened: as §1
[5] = target: T1, Adenosine receptor A1 (Homo sapiens); assay: Displacement of [3H]DPCPX from recombinant human A1 adenosine receptor expressed in CHO cells at 10 uM after 120 mins by scintillation counting; format: cell-based
Procedure, shortened: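 Membranes from hA1CHO cells incubated with 1 nM [3H]DPCPX in 50 mM Tris–HCl pH 7.4 at 25 °C for 120 min. Compound added from a 100-fold DMSO stock, so 1% DMSO final, also present in controls. Bound ligand separated on GF/B filters and counted by scintillation. Result given as % of control specific binding.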

[6] = target: Adenosine receptor A2a (Homo sapiens) (UniProt P29274); assay: Displacement of [3H]ZM241385 from recombinant human A2A adenosine receptor expressed in CHO cells at 10 uM after 60 mins by scintillation counting; format: cell-based
Procedure, shortened: (§2)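 Membranes from hA2ACHO cells incubated with 1 nM [3H]ZM 241385 in 50 mM Tris–HCl, 10 mM MgCl2, pH 7.4 at 4 °C for 60 min. Compound added from a 100-fold DMSO stock, 1% DMSO final, also in controls. Separated by GF/B filtration and counted by scintillation. Result given as % of control specific binding.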

[7] = target: T2, Adenosine receptor A3 (Homo sapiens) (UniProt P0DMS8); assay: Displacement of [3H]MRE3008F20 from recombinant human A3 adenosine receptor expressed in CHO cells at 10 uM after 120 mins by scintillation counting; format: cell-based
T2 sequence (whole entry): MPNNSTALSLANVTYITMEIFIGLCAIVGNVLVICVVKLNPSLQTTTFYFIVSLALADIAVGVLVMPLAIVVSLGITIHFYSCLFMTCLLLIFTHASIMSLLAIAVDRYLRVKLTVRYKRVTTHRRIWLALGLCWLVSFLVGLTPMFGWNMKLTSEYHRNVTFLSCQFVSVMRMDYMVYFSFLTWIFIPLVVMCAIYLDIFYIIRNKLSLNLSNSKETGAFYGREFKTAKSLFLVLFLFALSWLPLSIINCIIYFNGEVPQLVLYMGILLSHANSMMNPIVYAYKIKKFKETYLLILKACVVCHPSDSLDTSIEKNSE
Procedure, shortened: as §2, with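 “from hA3CHO” for “from hA2ACHO”, “with 2” for “with 1”, “nM [3H]MRE 3008F20” for “nM [3H]ZM 241385”, “MgCl2, 1 mM EDTA,” for “MgCl2,”, “for 120” for “for 60”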

[8] = target: T1, Adenosine receptor A1 (Homo sapiens); assay: Binding affinity to recombinant human A1 adenosine receptor allosteric site expressed in CHO cells assessed as [3H]CCPA Bmax shift at 10 uM after 90 mins relative to control; format: cell-based
Procedure, shortened: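 Saturation binding of [3H]CCPA (0.05–20 nM) to hA1CHO membranes. Membranes pretreated with adenosine deaminase 3 UI/mL for 30 min at 37 °C. Run in triplicate, 90 min at 25 °C, in 50 mM Tris–HCl pH 7.4, with or without test compound at final 10 µM. Nonspecific binding taken with 1 µM R-PIA. Bmax fitted by LIGAND. Shift is the fold of Bmax increase over control.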

[9] = target: T1, Adenosine receptor A1 (Homo sapiens); assay: Binding affinity to recombinant human A1 adenosine receptor allosteric site expressed in CHO cells assessed as [3H]DPCPX Bmax shift at 10 uM after 90 mins relative to control; format: cell-based
Procedure, shortened: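 Saturation binding of [3H]DPCPX (0.05–20 nM) to hA1CHO membranes, run in triplicate, 90 min at 25 °C, in 50 mM Tris–HCl pH 7.4, with or without test compound at final 10 µM. Nonspecific binding taken with 1 µM DPCPX. KD and Bmax fitted by LIGAND. Shift is the fold of Bmax increase over control.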

[10] = target: T1, Adenosine receptor A1 (Homo sapiens); assay: Binding affinity to recombinant human A1 adenosine receptor allosteric site expressed in CHO cells assessed as potentiation of CCPA-induced [3H]DPCPX displacement at 10 uM after 90 mins relative to control; format: cell-based
Procedure, shortened: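 Competition of CCPA (0.01 nM–1 µM) against 1 nM [3H]DPCPX on hA1CHO membranes, run in triplicate, 90 min at 25 °C, in 50 mM Tris–HCl pH 7.4, with or without test compound at 10 µM. Nonspecific binding taken with 1 µM DPCPX. Ki by Cheng–Prusoff. Shift = Ki(CCPA)/Ki(CCPA + 10 µM compound).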

Chain of Adenosine receptor A2a (Homo sapiens) (P29274 whole entry): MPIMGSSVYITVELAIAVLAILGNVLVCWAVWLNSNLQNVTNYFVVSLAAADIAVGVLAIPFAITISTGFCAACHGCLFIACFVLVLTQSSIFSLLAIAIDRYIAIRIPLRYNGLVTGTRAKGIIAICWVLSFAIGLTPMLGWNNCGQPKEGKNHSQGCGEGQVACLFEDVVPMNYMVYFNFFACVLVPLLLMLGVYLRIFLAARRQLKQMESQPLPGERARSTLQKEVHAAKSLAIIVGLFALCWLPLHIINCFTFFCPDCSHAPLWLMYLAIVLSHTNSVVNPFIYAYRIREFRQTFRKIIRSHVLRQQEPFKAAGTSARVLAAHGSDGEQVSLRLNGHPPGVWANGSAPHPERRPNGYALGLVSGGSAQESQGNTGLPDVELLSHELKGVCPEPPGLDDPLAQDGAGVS

| Activity [1] | Activity [2] | Activity [3] | Activity [4] | inhibition [5] | inhibition [6] | inhibition [7] | fold change (FC) [8] | fold change (FC) [9] | fold change (FC) [10] | Compound |
| --- | --- | --- | --- | --- | --- | --- | --- | --- | --- | --- |
| -13% | -5.2% | -66% | -79% | 0% | 0% | 0% | 4.8 | 1 | 4 | Nc1scc(CN2CCN(c3cccc(F)c3F)CC2)c1C(=O)c1ccc(Cl)cc1 |
| -1% | 3.6% | 7.3% | -7.4% | 0% | 0% | 0% | 1.1 | 0.9 | 1.2 | CC(C)N1CCN(Cc2csc(N)c2C(=O)c2ccc(Cl)cc2)CC1 |
| -12% | -13% | -8.3% | -17% | 1% | 1% | 2% | 1.1 | 0.9 | 4.2 | Nc1scc(CN2CCN(c3ccc([N+](=O)[O-])cc3)CC2)c1C(=O)c1ccc(Cl)cc1 |
| 9.1% | 2.1% | 10% | -30% | 0% | 3% | 3% | 1.1 | 0.9 | 1.3 | Nc1scc(CN2CCN(C3CCCC3)CC2)c1C(=O)c1ccc(Cl)cc1 |
| 8.7% | 0% | 2.9% | -21% | 1% | 0% | 0% | 1.1 | 0.9 | 1.3 | Nc1scc(CN2CCN(c3cccc4ccccc34)CC2)c1C(=O)c1ccc(Cl)cc1 |
| 2.2% | -3.9% | -34% | -82% | 0% | 0% | 1% | 3.7 | 0.9 | 3.1 | Nc1scc(CN2CCN(Cc3ccc(F)cc3)CC2)c1C(=O)c1ccc(Cl)cc1 |
| -2.5% | -12% | -47% | -60% | 0% | 0% | 3% | 5.7 | 1 | 4.5 | Nc1scc(CN2CCN(c3ccc(Cl)c(C(F)(F)F)c3)CC2)c1C(=O)c1ccc(Cl)cc1 |
| 13% | -6.2% | -42% | -62% | 0% | 0% | 1% | 3.2 | 0.9 | 2.8 | Nc1scc(CN2CCN(c3cc(Cl)ccc3Cl)CC2)c1C(=O)c1ccc(Cl)cc1 |
| -9.2% | -9.4% | -57% | -81% | 0% | 0% | 1% | 5.3 | 1 | 4.3 | Nc1scc(CN2CCN(c3ccc(Cl)cc3F)CC2)c1C(=O)c1ccc(Cl)cc1 |
| 1.2% | -3.1% | -32% | -76% | 1% | 0% | 2% | 3.1 | 1 | 3.4 | Nc1scc(CN2CCN(CCc3ccc(Cl)cc3)CC2)c1C(=O)c1ccc(Cl)cc1 |
| -8.2% | -30% | -72% | -80% | 0% | 3% | 0% | 5.3 | 1 | 4.3 | Nc1scc(CN2CCN(c3cccc(C(F)(F)F)c3)CC2)c1C(=O)c1ccc(Cl)cc1 |
| 3.2% | 3.4% | -2.7% | -23% | 0% | 0% | 0% | 1.3 | 0.9 | 1.4 | Nc1scc(CN2CCN(c3cccnc3)CC2)c1C(=O)c1ccc(Cl)cc1 |
| -5% | 1% | -25% | -62% | 0% | 1% | 0% | 1.4 | 0.9 | 1.4 | Nc1scc(CN2CCN(CC(=O)c3ccc(Cl)cc3)CC2)c1C(=O)c1ccc(Cl)cc1 |
| -13% | -5% | -66% | -79% | 0% | 0% | 2% | 6.2 | 1.1 | 4.8 | Nc1scc(CN2CCN(c3cc(F)cc(F)c3)CC2)c1C(=O)c1ccc(Cl)cc1 |
| -18% | -37% | -86% | -82% | 1% | 1% | 4% | 4.8 | 1 | 3.9 | Nc1scc(CN2CCN(c3cccc(F)c3)CC2)c1C(=O)c1ccc(Cl)cc1 |
| -6.2% | -10% | -34% | -60% | 1% | 0% | 0% | 1.6 | 0.9 | 1.6 | Nc1scc(CN2CCN(C(=O)c3ccc(Cl)cc3)CC2)c1C(=O)c1ccc(Cl)cc1 |
| 0% | -7.5% | -39% | -60% | 0% | 0% | 0% | 4.4 | 1 | 3.6 | Nc1scc(CN2CCN(c3ccccc3C(F)(F)F)CC2)c1C(=O)c1ccc(Cl)cc1 |
